Source: ChEMBL document CHEMBL1275434, “In vitro evaluation of CBR-2092, a novel rifamycin-quinolone hybrid antibiotic: studies of the mode of action in Staphylococcus aureus” (Antimicrob Agents Chemother, 2008)
In brackets after ≈: the same amount, converted by molar mass. Activity calls are given as the source filed them. The calls are words filed in the database; no cut-off is given here.

Tests used:
Staphylococcus aureus [1] = assay: Antimicrobial activity against Staphylococcus aureus CB190 by broth microdilution method; type: functional
Staphylococcus aureus [2] = assay: Antimicrobial activity against Staphylococcus aureus CB811 harboring quinolone-resistant gyrA S84L mutant gene by broth microdilution method; type: functional
Summary of the method: (§1)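 CLSI broth microdilution MIC in cation-adjusted Mueller-Hinton (MHII) broth supplemented with 0.002% (vol/vol) polysorbate 80, included to limit compound loss to plastic surfaces.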

Staphylococcus aureus [3] = assay: Antimicrobial activity against Staphylococcus aureus CB808 harboring quinolone-resistant parC S80F mutant gene by broth microdilution method; type: functional; summary of the method: as §1
Staphylococcus aureus [4] = assay: Antimicrobial activity against Staphylococcus aureus CB814 harboring fluoroquinolone-resistant gyrA S84L and parC S80F mutant genes by broth microdilution method; type: functional; summary of the method: as §1
Staphylococcus aureus [5] = assay: Antimicrobial activity against Staphylococcus aureus CB370 harboring rifampin-resistant rpoB H481Y mutant gene by broth microdilution method; type: functional; summary of the method: as §1
Staphylococcus aureus [6] = assay: Antimicrobial activity against Staphylococcus aureus CB812 harboring rpo B H481Y and gyrA S84L mutant genes by broth microdilution method; type: functional; summary of the method: as §1
Staphylococcus aureus [7] = assay: Antimicrobial activity against Staphylococcus aureus CB809 harboring rpoB H481Y and parC S80F mutant genes by broth microdilution method
Staphylococcus aureus [8] = assay: Antimicrobial activity against Staphylococcus aureus CB815 harboring rpoB H481Y, gyrA S84L and parC S80F mutant genes by broth microdilution method
Staphylococcus aureus [9] = assay: Antimicrobial activity against Staphylococcus aureus CB1884; type: functional
Staphylococcus aureus [10] = assay: Antimicrobial activity against Staphylococcus aureus CB1887 harboring rpoB R484H, L520 deficient gyrA, […], R236 duplicated parC and parC H103Y mutant genes selected after ABT-719 exposure for 20 days; type: functional; settings: CB1887, 480 h
Staphylococcus aureus [11] = assay: Antimicrobial activity against Staphylococcus aureus CB370 harboring rpoB H481Y mutant gene; type: functional
Staphylococcus aureus [12] = assay: Antimicrobial activity against Staphylococcus aureus CB814 harboring […] and parC S80F mutant genes; type: functional
Staphylococcus aureus [13] = assay: Antimicrobial activity against Staphylococcus aureus CB1952 harboring rpoB S486L, gyrA […], gyrA E88Q, gyrA G532S, parC S80F, parC E84L mutant genes selected after CBR-2092 exposure for 21 days; type: functional; settings: CB1952, 504 h
Staphylococcus aureus [14] = assay: Antimicrobial activity against Staphylococcus aureus CB815 harboring rpoB H481Y, gyrA […] and parC S80F mutant genes; type: functional
Staphylococcus aureus [15] = assay: Antimicrobial activity against Staphylococcus aureus CB1953 harboring rpoB H481Y, gyrA S84L, gyrA V598I, parC S80F, parC R570H mutant genes selected after CBR-2092 exposure for 7 days; type: functional; settings: CB1953, 168 h
Staphylococcus aureus [16] = assay: Antimicrobial activity against Staphylococcus aureus CB1954 harboring rpoB H481Y, gyrA S84L, K809 deficient gyrA, parC S80F, parC A523D mutant genes selected after CBR-2092 exposure for 7 days; type: functional; settings: CB1954, 168 h; summary of the method: as §1
[17] = Inhibition of Staphylococcus aureus wild-type RNA polymerase RpoB
Summary of the method: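 Recombinant S. aureus σA RNA polymerase holoenzyme in a single-round transcription assay using the pGL2B-T7A1-G-less template. The 272-nucleotide G-less RNA product was quantified by gel electrophoresis. IC50 is the concentration halving the product formed without test agent.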

[18] = Inhibition of Staphylococcus aureus RpoB H481Y mutant
Summary of the method: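 Recombinant S. aureus σA RNA polymerase holoenzyme carrying RpoB H481Y. Single-round transcription of the pGL2B-T7A1-G-less template. The 272-nt G-less RNA product is quantified by gel electrophoresis. IC50 is the concentration that inhibits 50% of product formed without inhibitor.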

Staphylococcus aureus [19] = assay: Inhibition of DNA synthesis in Staphylococcus aureus CB190 assessed as decrease in [methyl-3H]thymidine incorporation at 0.032 ug/ml; type: functional, organism-based
Staphylococcus aureus [20] = assay: Inhibition of RNA synthesis in Staphylococcus aureus CB190 assessed as decrease in [5,6-3H]uridine incorporation at 0.032 ug/ml; type: functional, organism-based
Staphylococcus aureus [21] = assay: Inhibition of protein synthesis in Staphylococcus aureus CB190 assessed as decrease in L-[3,4,5-3H]leucine incorporation at 0.032 ug/ml; type: functional, organism-based
Staphylococcus aureus [22] = assay: Inhibition of cell wall synthesis in Staphylococcus aureus CB190 assessed as decrease in [2,3-3H]D-alanine incorporation at 0.032 ug/ml; type: functional, organism-based
Staphylococcus aureus [23] = assay: Inhibition of DNA synthesis in rifamycin-resistant Staphylococcus aureus CB370 harboring rpoB H481Y mutant gene assessed as [methyl-3H]thymidine incorporation at 0.032 ug/ml; type: functional, organism-based
Summary of the method: (§2)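 Macromolecular synthesis time course in S. aureus, measuring incorporation of [methyl-3H]thymidine (DNA), [5,6-3H]uridine (RNA) or [2,3-3H]D-alanine (cell wall). At each time point, incorporation is expressed as percent of the DMSO-treated control culture. Incorporation at time zero is set to 100%.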

Staphylococcus aureus [24] = assay: Inhibition of RNA synthesis in rifamycin-resistant Staphylococcus aureus CB370 harboring rpoB H481Y mutant gene assessed as [5,6-3H]uridine incorporation at 0.032 ug/ml; type: functional, organism-based; summary of the method: as §2
Staphylococcus aureus [25] = assay: Inhibition of protein synthesis in rifamycin-resistant Staphylococcus aureus CB370 harboring rpoB H481Y mutant gene assessed as L-[3,4,5-3H]leucine incorporation at 0.032 ug/ml; type: functional, organism-based
Summary of the method: (§3)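 Time-course radiolabel incorporation in S. aureus cultures with test agent. Precursors: [methyl-3H]thymidine (DNA), [5,6-3H]uridine (RNA), L-[3,4,5-3H]leucine (protein), [2,3-3H]D-alanine (cell wall). At each time point, incorporation with agent is expressed relative to the DMSO-treated control culture as percent incorporation. Time-zero incorporation is set to 100%.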

Staphylococcus aureus [26] = assay: Inhibition of cell wall synthesis in rifamycin-resistant Staphylococcus aureus CB370 harboring rpoB H481Y mutant gene assessed as [2,3-3H]D-alanine incorporation at 0.032 ug/ml; type: functional, organism-based; summary of the method: as §2
Staphylococcus aureus [27] = assay: Inhibition of DNA synthesis in quinolone-resistant Staphylococcus aureus CB814 harboring gyrA S84L and parC S80F mutant genes assessed as decrease in [methyl-3H]thymidine incorporation at 0.032 ug/ml; type: functional, organism-based; summary of the method: as §2
Staphylococcus aureus [28] = assay: Inhibition of RNA synthesis in quinolone-resistant Staphylococcus aureus CB814 harboring gyrA S84L and parC S80F mutant genes assessed as decrease in [5,6-3H]uridine incorporation at 0.032 ug/ml; type: functional, organism-based; summary of the method: as §2
Staphylococcus aureus [29] = assay: Inhibition of protein synthesis in quinolone-resistant Staphylococcus aureus CB814 harboring gyrA S84L and parC S80F mutant genes assessed as decrease in L-[3,4,5-3H]leucine incorporation at 0.032 ug/ml; type: functional, organism-based; summary of the method: as §3
Staphylococcus aureus [30] = assay: Inhibition of cell wall synthesis in quinolone-resistant Staphylococcus aureus CB814 harboring gyrA S84L and parC S80F mutant genes assessed as decrease in [2,3-3H]D-alanine incorporation at 0.032 ug/ml; type: functional, organism-based; summary of the method: as §2
Staphylococcus aureus [31] = assay: Antimicrobial activity against rifampin-sensitive Staphylococcus aureus CB190 by broth microdilution method; type: functional; summary of the method: as §1
Staphylococcus aureus [32] = assay: Antimicrobial activity against rifampin-sensitive Staphylococcus aureus CB190 harboring rpoB H481Y mutant gene by broth microdilution method; type: functional; summary of the method: as §1
Staphylococcus aureus [33] = assay: Antimicrobial activity against rifampin-sensitive Staphylococcus aureus CB190 harboring rpoB Q468L mutant gene by broth microdilution method; type: functional; summary of the method: as §1
Staphylococcus aureus [34] = assay: Antimicrobial activity against rifampin-sensitive Staphylococcus aureus CB190 harboring rpoB Q468K mutant gene by broth microdilution method; type: functional; summary of the method: as §1
Staphylococcus aureus [35] = assay: Antimicrobial activity against rifampin-sensitive Staphylococcus aureus CB190 harboring rpo BH481D mutant gene by broth microdilution method; type: functional; summary of the method: as §1
Staphylococcus aureus [36] = assay: Antimicrobial activity against rifampin-sensitive Staphylococcus aureus CB190 harboring rpoB H472 mutant gene by broth microdilution method; type: functional; summary of the method: as §1
Staphylococcus aureus [37] = assay: Antimicrobial activity against rifampin-sensitive Staphylococcus aureus CB190 harboring rpoB D471Y mutant gene by broth microdilution method; type: functional; summary of the method: as §1
Staphylococcus aureus [38] = assay: Antimicrobial activity against rifampin-sensitive Staphylococcus aureus CB190 harboring rpoB E473 mutant gene by broth microdilution method; type: functional; summary of the method: as §1
Staphylococcus aureus [39] = assay: Antimicrobial activity against rifampin-sensitive Staphylococcus aureus CB190 harboring rpoB H481N mutant gene by broth microdilution method; type: functional; summary of the method: as §1
Staphylococcus aureus [40] = assay: Antimicrobial activity against rifampin-sensitive Staphylococcus aureus CB190 harboring rpoB N474K mutant gene by broth microdilution method; type: functional; summary of the method: as §1
Staphylococcus aureus [41] = assay: Antimicrobial activity against rifampin-sensitive Staphylococcus aureus CB190 harboring rpoB A477V mutant gene by broth microdilution method; type: functional; summary of the method: as §1
Staphylococcus aureus [42] = assay: Antimicrobial activity against rifampin-sensitive Staphylococcus aureus CB190 harboring rpoB D471G mutant gene by broth microdilution method; type: functional; summary of the method: as §1
Staphylococcus aureus [43] = assay: Antimicrobial activity against Staphylococcus aureus CB1947 harboring rpoB H481Y, gyrA S84L, E697 deficient gyrA, parC G167V mutant genes selected after CBR-2092 exposure for 20 days; settings: CB1947, 480 h

C[C@H]1COc2c(N3CCN(C)CC3)c(F)cc3c(=O)c(C(=O)O)cn1c23.C[C@H]1COc2c(N3CCN(C)CC3)c(F)cc3c(=O)c(C(=O)O)cn1c23.O [LEVOFLOXACIN]
MIC (Staphylococcus aureus [1]): 0.25 µg/mL | MIC (Staphylococcus aureus [2]): 0.25 µg/mL | MIC (Staphylococcus aureus [3]): 1 µg/mL | MIC (Staphylococcus aureus [4]): 8 µg/mL | MIC (Staphylococcus aureus [5]): 0.25 µg/mL | MIC (Staphylococcus aureus [6]): 0.25 µg/mL | MIC (Staphylococcus aureus [7]): 1 µg/mL | MIC (Staphylococcus aureus [8]): 8 µg/mL

CO[C@H]1/C=C/O[C@@]2(C)Oc3c(C)c(O)c4c(O)c(c(/C=N/N5CCN(C)CC5)c(O)c4c3C2=O)NC(=O)/C(C)=C\C=C\[C@H](C)[C@H](O)[C@@H](C)[C@@H](O)[C@@H](C)[C@H](OC(C)=O)[C@@H]1C [RIFAMPIN]
MIC (Staphylococcus aureus [9]): > 250 µg/mL | MIC (Staphylococcus aureus [10]): > 250 µg/mL | MIC (Staphylococcus aureus [11]): > 250 µg/mL | MIC (Staphylococcus aureus [12]): 0.008 µg/mL (≈ 0.00972 µM) | MIC (Staphylococcus aureus [13]): > 250 µg/mL | MIC (Staphylococcus aureus [14]): > 125 µg/mL | MIC (Staphylococcus aureus [15]): > 125 µg/mL | MIC (Staphylococcus aureus [16]): > 125 µg/mL | IC50 [17]: 15 nM | IC50 [18]: > 25000 nM | MIC (Staphylococcus aureus [1]): 0.008 µg/mL (≈ 0.00972 µM) | MIC (Staphylococcus aureus [2]): 0.008 µg/mL (≈ 0.00972 µM) | MIC (Staphylococcus aureus [3]): 0.008 µg/mL (≈ 0.00972 µM) | MIC (Staphylococcus aureus [4]): 0.008 µg/mL (≈ 0.00972 µM) | MIC (Staphylococcus aureus [5]): > 250 µg/mL | MIC (Staphylococcus aureus [6]): > 250 µg/mL | Activity (Staphylococcus aureus [19]): Active | Activity (Staphylococcus aureus [20]): Active | Activity (Staphylococcus aureus [21]): Active | Activity (Staphylococcus aureus [22]): Active | Activity (Staphylococcus aureus [23]): inactive | Activity (Staphylococcus aureus [24]): inactive | Activity (Staphylococcus aureus [25]): inactive | Activity (Staphylococcus aureus [26]): inactive | Activity (Staphylococcus aureus [27]): Active | Activity (Staphylococcus aureus [28]): Active | Activity (Staphylococcus aureus [29]): Active | Activity (Staphylococcus aureus [30]): Active | MIC (Staphylococcus aureus [31]): 0.008 µg/mL (≈ 0.00972 µM) | MIC (Staphylococcus aureus [32]): > 64 µg/mL | MIC (Staphylococcus aureus [33]): > 64 µg/mL | MIC (Staphylococcus aureus [34]): > 64 µg/mL | MIC (Staphylococcus aureus [35]): > 64 µg/mL | MIC (Staphylococcus aureus [36]): 32 µg/mL (≈ 38.9 µM) | MIC (Staphylococcus aureus [37]): 16 µg/mL (≈ 19.4 µM) | MIC (Staphylococcus aureus [38]): 8 µg/mL (≈ 9.72 µM) | MIC (Staphylococcus aureus [39]): 2 µg/mL (≈ 2.43 µM) | MIC (Staphylococcus aureus [40]): 2 µg/mL (≈ 2.43 µM) | MIC (Staphylococcus aureus [41]): 1 µg/mL (≈ 1.22 µM) | MIC (Staphylococcus aureus [42]): 0.25 µg/mL (≈ 0.304 µM) | MIC (Staphylococcus aureus [7]): > 250 µg/mL | MIC (Staphylococcus aureus [8]): > 250 µg/mL | MIC (Staphylococcus aureus [43]): > 250 µg/mL
